The campaign covered roughly 340,000 compounds. About 540 (0.16%) were called active. This excerpt belongs to a sample that is enriched for actives. Unmarked numbers belong to inactive results.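 The calls were made as follows: active = inhibition above about 35% when tested at 20 µM (limit read from the data); inactive = the rest.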
Molecular target: Hexokinase HKDC1 (Homo sapiens) (UniProt Q2TB90)
Experiment: blockers of human HKDC1 enzyme activity – biochemical, fluorescence, uHTS, primary screen (AID 493160);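 also: plate controls were DMSO wells with enzyme for no effect and DMSO wells lacking enzyme for full effect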
Conditions: recombinant HKDC1, G6PDH/diaphorase resazurin coupled fluorescence; at 20 µM; stronger effect = higher value
Outline: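 Test system: HK5 enzyme. Quantity: 5 µg/mL HK5 final. Reagent: glucose and ATP substrates. Schedule: 90 min reaction incubation at room temperature, dark. Technique: resazurin-to-resorufin fluorescence via G6PDH and diaphorase coupling, 525/613 nm. Control set: DMSO wells with and without enzyme mix.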

Sequence of Hexokinase HKDC1 (Homo sapiens) (Q2TB90 whole entry, looked up): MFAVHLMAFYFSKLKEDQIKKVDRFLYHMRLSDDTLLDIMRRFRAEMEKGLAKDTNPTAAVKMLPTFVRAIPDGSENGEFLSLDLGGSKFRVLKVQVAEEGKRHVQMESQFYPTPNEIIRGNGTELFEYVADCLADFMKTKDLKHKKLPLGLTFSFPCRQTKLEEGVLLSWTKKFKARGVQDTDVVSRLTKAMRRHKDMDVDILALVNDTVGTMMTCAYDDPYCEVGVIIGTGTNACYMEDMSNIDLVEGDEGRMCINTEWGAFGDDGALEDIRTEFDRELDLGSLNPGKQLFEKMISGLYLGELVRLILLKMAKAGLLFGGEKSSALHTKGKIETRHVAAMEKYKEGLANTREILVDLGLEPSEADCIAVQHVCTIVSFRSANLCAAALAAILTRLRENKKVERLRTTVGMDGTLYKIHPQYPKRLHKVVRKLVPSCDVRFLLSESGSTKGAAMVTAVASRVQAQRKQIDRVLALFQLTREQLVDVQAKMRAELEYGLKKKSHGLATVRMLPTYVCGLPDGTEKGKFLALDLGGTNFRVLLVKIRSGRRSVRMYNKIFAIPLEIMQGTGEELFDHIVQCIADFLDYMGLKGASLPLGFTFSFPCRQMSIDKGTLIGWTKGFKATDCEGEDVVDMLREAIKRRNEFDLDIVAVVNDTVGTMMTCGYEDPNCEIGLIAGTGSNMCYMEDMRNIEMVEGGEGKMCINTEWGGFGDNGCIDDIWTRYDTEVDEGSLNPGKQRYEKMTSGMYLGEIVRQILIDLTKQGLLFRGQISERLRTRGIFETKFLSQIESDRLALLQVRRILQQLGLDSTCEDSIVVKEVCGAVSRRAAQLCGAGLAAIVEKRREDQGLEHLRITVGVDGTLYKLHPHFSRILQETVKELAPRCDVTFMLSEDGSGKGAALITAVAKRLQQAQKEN

SMILES | inhibition
Cc1ccc(CNC(=O)CCS(=O)(=O)c2ccc3c(c2)CC(C)N3C(=O)C2CC2)o1 (stereo unspecified) | -0.82%
CCOc1ccc(N2C(=O)CN(c3cccc4ccccc34)C2=S)cc1 | -10.4%
COc1ccccc1CNC(=O)[C@@H]1CCCN1C(=O)[C@@H]1Cc2ccccc2CN1C(=O)OC(C)(C)C | 3.72%
C=CCCN(Cc1ccccc1)S(=O)(=O)c1ccccc1Br | 2.98%
CCCCn1c(N)c(N(CCOC)C(=O)COc2c(C)cccc2C)c(=O)[nH]c1=O | -3.46%
Nc1c(NCCc2ccccc2)c2ccccc2oc1=O | -1.28%
CC(=O)N1CC(=O)N(CC(=O)Nc2ccc(Br)cc2)C1=S | -1.64%
COC(=O)c1c(C)c(C)nc(N)c1C#N | 3.54%
Cc1cc(=O)[nH]c2nnnn12 | 7.5%
CCOC(=O)C1CCN(C(=O)CC2C(=O)N(Cc3ccccc3)C(C)c3nc4ccccc4n32)CC1 (stereo unspecified) | -7.65%
COc1ccc(C(C)C)cc1S(=O)(=O)Nc1ncn[nH]1 | -3.49%
COc1ccccc1CNS(=O)(=O)c1ccc(C)cc1 | -4.09%
COc1ccc2c(c1)C(SCC(=O)NCc1ccccc1)CC(C)(C)O2 (stereo unspecified) | 3.48%
O=C(/C=C(O)/C=C/c1ccc(O)cc1)/C=C/c1ccc(O)cc1 | 5.34%
COc1cc(OC)cc(C(=O)NCC(=O)N2CCCCCCC2)c1 | -3.62%
Cc1ccc(OS(=O)Nc2cccc3nccnc23)cc1 (stereo unspecified) | 6.4%
CN1CCN(c2ccccc2NC(=O)COc2ccc(C3CCCCC3)cc2)CC1 | -0.75%
COC(=O)c1cc(OC)ccc1-c1ccc(OC)cc1 | 6.2%
CCCN(CC(=O)Nc1ccccc1C)C(=O)c1ccc(OCC(=O)N2CCOCC2)c(OCC)c1 | -2.45%
O=C1C(Cl)=C(Oc2ccccc2)C(=O)c2ccccc21 | 65.2% (active)
CC12CN(NC(=O)c3ccc(Cl)cc3)C3(C#N)CC1CCC23C (stereo unspecified) | -3.27%
Cc1ccc(C(C)(C)C)c(OCCCCN2CCCC2)c1 | -1.47%
CC(C)(C)OC(=O)N(Cc1ccccc1)Cc1ccc(OCc2cccc(NC(=O)c3ccccc3)c2)cc1 | -0.76%
COc1ccc(N(C(=O)c2cccnc2)S(=O)(=O)c2ccc(OC)c(OC)c2)cc1 | -5.15%
N#CCSc1nc2ccc(N3CCOCC3)cc2c(=O)n1CCc1ccccc1 | 10.5%
Cc1c(-c2ccccc2)cn2c1-c1ccc(C)n1CC2 | 1.47%

SMILES | inhibition
CCCCN(C(=O)c1ccc2ccccc2c1)c1c(N)n(CCCC)c(=O)[nH]c1=O | -1.92%
C=CCNC(=O)c1cc2nc(C3CC3)cc(C(F)F)n2n1 | 14%
O=C(Nc1ccc(S(=O)(=O)Nc2ncccn2)cc1)c1cncc(Br)c1 | -5.17%
CCn1c(SCC(=O)Nc2cc(C)ccc2C)nnc1-c1cnccn1 | 2.21%
COc1ccc(CCN2CNc3c(c(=O)n(C)c(=O)n3C)C2)cc1OC | 6.26%
COCCCNC(NC(=O)c1ccc(OC)cc1)C(Cl)(Cl)Cl (stereo unspecified) | -2.25%
CC(C)C[C@H](NC(=O)N1CC(=O)Nc2ccccc21)C(=O)N[C@H](Cc1ccccc1)C(=O)O | -0.33%
CC(C)=CC(=O)Nc1nnc(-c2ccc(F)cc2)s1 | 6.59%
CC1CN(C2CCCCC2)c2nc3c(c(=O)n(C)c(=O)n3C)n2C1 (stereo unspecified) | 3.52%
Fc1ccccc1OCCSc1nc2ccccc2o1 | 7.74%
CCc1[nH]nc(C(=O)N2CCCC(CNS(=O)(=O)c3cccs3)C2)c1C (stereo unspecified) | -4.96%
C/C=C/c1ccc(OCC(=O)NNC(=O)CN(C)S(=O)(=O)c2ccc(C)cc2)c(OC)c1 | 0.23%
COc1ccc(S(=O)(=O)N2CCCC2CNC(=O)C(=O)NC2CC2)cc1 (stereo unspecified) | 0.83%
CCCc1nc2oc3c(=O)[nH]cnc3c2c2c1COC(C)(C)C2 | 27.4%
Clc1ccc(C[n+]2cc(-c3ccc(Cl)cc3)n3c2CCC3)cc1 | -3.08%
Cc1cc(Cl)ccc1NC(=S)N1CCC(C(N)=O)(N2CCCCC2)CC1 | -7.07%
COc1ccccc1N(C(=O)Cn1nnc2ccccc21)C(C(=O)NCc1ccco1)c1ccc(C)o1 (stereo unspecified) | -6.23%
COc1ccc(CN2CC(C(=O)NCCc3ccc(Cl)cc3)CC2=O)cc1 (stereo unspecified) | -3.16%
CC1(C)CC(=O)C=C(c2ccc3ncccc3c2)C1 | 11.6%
CC(C)(C)Nc1c(N)c(=O)oc2ccccc12 | 44.6% (active)
CCCCn1nnnc1NCc1cc(OC)c(OC)c(OC)c1 | 10.4%
Cc1ccc(CN2CCNC(=O)C2CC(=O)NCc2csc(C(C)C)n2)cc1 (stereo unspecified) | -3.03%
Cc1ccc(O)c(NC(=O)c2cc(-c3ccco3)on2)c1 | -2.87%
O=C(O)CCCCCCCCCC[n+]1ccccc1 | -10.3%
Cn1c2ccccc2c2cc(/C=C(\NC(=O)c3ccccc3)C(=O)NCC(=O)O)ccc21 | -5.19%
Nc1ccc2nc3c(=O)[nH]c(=S)[nH]c3nc2c1 | 69.9% (active)

SMILES | inhibition
COc1ccc(CN(Cc2ccc(OC)cc2)C(=O)c2cccs2)cc1 | 1.52%
COCCN(C(=O)CSCc1ccc(C)cc1)c1c(N)n(CC(C)C)c(=O)[nH]c1=O | -4.58%
O=C(CSc1ccc(-c2ccco2)nn1)NCc1ccc2c(c1)OCO2 | -3.81%
Cc1noc(C)c1S(=O)(=O)N(C)C[C@H]1Oc2ccc(NC(=O)C3CC3)cc2C(=O)N([C@H](C)CO)C[C@@H]1C | 3.28%
O=S(=O)(NN=C1CCCCCCC1)c1ccc(Br)cc1 | 3.73%
CN(C)c1ccc(C(=S)N2CCN(C(=S)Nc3ccc(Cl)cc3)CC2)cc1 | 7.9%
CCN(CC)C(=O)C(=O)c1cn(CC(=O)NCc2ccc3c(c2)OCO3)c2ccccc12 | -5.09%
CCCCCC1CC(COc2ccccc2)OC1=O (stereo unspecified) | -1.3%
COCc1c(C(=O)N/N=C\c2cccnc2)nnn1-c1nonc1N | -3.41%
CC[C@@]1(C(=O)OC)N[C@H](CN(C)C(C)=O)[C@@H]2C(=O)N(C)C(=O)[C@@H]21 | -5.2%
O=c1oc2ccccc2c(=O)c2ccccc12 | -8.91%
COc1ccc(OCCCC(=O)Oc2ccc(OC)cc2)cc1 | -15%
Cc1cccc([C@@H]2[C@@H]3C(=O)N(C)C(=O)[C@@H]3[C@@H]3C(=O)Nc4ccccc4C(=O)N23)c1 | -0.25%
CCCc1nc2oc3c(OCC)ncnc3c2c2c1COC(C)(C)C2 | 37.7% (active)
S=C(Nc1cccc(Br)c1)N1CCn2cccc2C1c1cccnc1 (stereo unspecified) | 4.07%
COc1ccc(NC(=O)CCC(=O)Nc2cc(OC)c(NC(=O)c3ccco3)cc2OC)c(OC)c1 | 1.97%
N#Cc1ccc(C2N=C(c3ccccc3)NO2)cc1 (stereo unspecified) | 0.41%
COc1ccc(-c2csc3ncnc(Oc4ccc5c(C)cc(=O)oc5c4)c23)cc1 | 6.07%
O=C(c1cccnc1)N(Cc1ccccc1)C(=O)c1cccnc1 | -5.95%
O=C1C(=O)N(CCCN2CCOCC2)C(c2ccc([N+](=O)[O-])cc2)/C1=C(\O)c1ccc2c(c1)OCCO2 (stereo unspecified) | -4.72%
O=S(N1CCCCCC1)C12CC3CC(CC(C3)C1)C2 (stereo unspecified) | -7.44%
O=C(Cn1c2[n+](c3ccc(C(F)(F)F)cc31)CCCCC2)Nc1c(F)cccc1F | 1.03%
O=C(NCc1ccc2c(c1)OCO2)c1c(O)nc2sccn2c1=O | 6.57%
COc1ccc(CCNC(=O)C(Sc2ccccn2)c2ccccc2)cc1OC (stereo unspecified) | -5.11%
